OX1R antag-1: human HCRTR1 antagonism; 330,000 compounds, 0.43% hits; inhibition, % at 5 µM; CHO/OX1R cells, Fluo-8 calcium fluorescence, orexin A; AID 434989; O43613;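 active = inhibition above its plate's threshold, mean inhibition of all tested compounds on the plate plus 3 SD, cut at about 37% in these data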;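 note: 0% = orexin A challenge wells and 100% = SB-334867-A antagonist wells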
Target sequence (O43613 whole entry, looked up): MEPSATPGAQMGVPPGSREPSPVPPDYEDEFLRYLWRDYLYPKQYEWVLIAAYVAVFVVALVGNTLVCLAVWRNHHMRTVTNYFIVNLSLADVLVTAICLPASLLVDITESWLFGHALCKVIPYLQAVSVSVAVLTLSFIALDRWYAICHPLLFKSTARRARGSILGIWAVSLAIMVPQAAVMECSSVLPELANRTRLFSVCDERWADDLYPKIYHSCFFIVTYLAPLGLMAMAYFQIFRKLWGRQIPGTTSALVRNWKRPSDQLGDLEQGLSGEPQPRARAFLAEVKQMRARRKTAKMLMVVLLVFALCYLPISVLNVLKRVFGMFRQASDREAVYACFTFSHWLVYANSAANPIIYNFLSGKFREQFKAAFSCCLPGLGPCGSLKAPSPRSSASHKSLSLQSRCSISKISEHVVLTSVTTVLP
CHO parental Ca: signal in parental CHO cells, OX1R antagonist counter-screen. parental CHO-K1, ATP-induced calcium, Fluo-8 fluorescence. inhibition, % at 5.6 µM. 330,000 compounds, 0.63% hits. AID 463079;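 active = inhibition above that plate's mean sample inhibition plus 3 SD, cut at about 26% in these data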;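 note: 0% = ATP-challenged DMSO wells and 100% = DMSO wells without ATP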
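Test system: untransfected parental CHO cell line. Compound: one dose, 5.6 µM nominal. Detection: intracellular calcium via Fluo-8 no-wash fluorescent dye. Measure: % inhibition. Benchmarks: ATP-challenged DMSO wells low, unchallenged DMSO wells high.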
OX1R antag-2: antagonists of human orexin 1 receptor (OX1R); O43613; OX1R-expressing cells, FRET antagonist read-out; inhibition, % at 6.6 µM; 330,000 compounds, 1.8% hits; AID 485270; in the data active = inhibition mostly above about 38%, no sharp cut-off; inactive = mostly below about 40%;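 note: 0% = agonist challenge alone and 100% = reference antagonist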
TAAR1 agonist: human TAAR1 agonism; Q96RJ0; activation, % at 3 µM; 360,000 compounds, 0.99% hits; AID 624467; CHO RD-HGA16 TAAR1, Fluo-8 calcium fluorescence; vehicle wells 0%, saturating PEA agonist 100%;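 active = activation above the mean activation of all test compounds in the run plus 3 SD, cut at about 38% in these data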
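Benchmarks: low control DMSO, high control PEA (EC100); System: CHO RD-HGA16 cells carrying human TAAR1 plus Gα16; Detection: Fluo-8 fluorescence, 5 s baseline then 140 s kinetic read; Schedule: 17-24 h plating, Fluo-8 75 min 37 °C, 30 min RT; Read-out basis: % activation from peak over basal fluorescence ratio, DMSO-to-PEA scaled.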
GPR7 antagonist: human neuropeptides B/W receptor 1 antagonism; GPR7-expressing cells, fluorescence antagonist assay; inhibition, % at 4.4 µM; 290,000 compounds, 1.1% hits; in the data active = inhibition above about 16%, passing the limit was not always enough;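 note: cells stimulated with the agonist NPW; 0% = agonist with vehicle and 100% = vehicle without agonist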
TAAR1 antagonist: antagonists of human TAAR1; inhibition, % at 3 µM; 360,000 compounds, 1.5% hits; CHO RD-HGA16 TAAR1, Fluo-8 calcium fluorescence, antagonist; Q96RJ0;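 active = inhibition above a per-plate cutoff, the mean inhibition of test compounds on that plate plus 3 SD, cut at about 49% in these data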;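 note: 0% = DMSO plus EC80 beta-PEA response and 100% = DMSO alone without agonist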
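Assay system: RD-HGA16 CHO cells with stable hTAAR1 and Gα16 / Reagent: EC80 β-phenethylamine stimulus / Doses: 3 µM, single point / Timing: dye loading 75 min at 37 °C, then 30 min room temperature / Measured by: Fluo-8 intracellular calcium dye fluorescence, real-time kinetic reads / Controls: vehicle wells and EC80 agonist wells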
* = called active by the depositor; ! = a repeat was not active. Sampled rows, rich in hits. Any-hit rate of the full collection: about 4.5%.

For CC(=O)Nc1ccc(-c2cc3ccccc3o2)cc1 the results were OX1R antag-1 16, CHO parental Ca 7, OX1R antag-2 24, TAAR1 agonist 2, GPR7 antagonist 20* and TAAR1 antagonist 33.
COc1ccc(C(=O)/C=C2\Sc3ccccc3N2C)cc1 was read as OX1R antag-1 -5, CHO parental Ca -18, OX1R antag-2 34, TAAR1 agonist 9, GPR7 antagonist 4 and TAAR1 antagonist -16.
CC(C)CCN(C)[C@H]1C[C@H]2c3[nH]c4ccccc4c3CCN2C[C@H]1[C@H](C)O was read as TAAR1 agonist 11 and TAAR1 antagonist -18.
Screening Cc1ccc(Nc2nc(CSc3nnc(-c4cccnc4)n3-c3ccccc3C)cs2)cc1 returned OX1R antag-1 -6, CHO parental Ca -38, OX1R antag-2 67*, TAAR1 agonist -2, GPR7 antagonist 1 and TAAR1 antagonist -45.
`Cc1nc(NCCc2ccc(O)cc2)c2nnn(Cc3ccccc3)c2n1` gave OX1R antag-1 0, CHO parental Ca -9, OX1R antag-2 7, TAAR1 agonist 24, GPR7 antagonist -6 and TAAR1 antagonist 0.
Cc1ccc(NC(=O)c2ccc(Br)o2)c([N+](=O)[O-])c1 was read as TAAR1 agonist -1 and TAAR1 antagonist -10.
CCCC(=O)Nc1ccc(Cl)c(NC(=O)c2cccnc2Cl)c1 was read as OX1R antag-1 1, CHO parental Ca 7, OX1R antag-2 16, TAAR1 agonist 39*, GPR7 antagonist 6 and TAAR1 antagonist 2.
Screening CN1CCN(c2ccccc2NC(=O)c2ccc(-c3cccc([N+](=O)[O-])c3)o2)CC1 returned OX1R antag-1 -27, CHO parental Ca -12, OX1R antag-2 16, TAAR1 agonist 7, GPR7 antagonist -5 and TAAR1 antagonist 27.
Screening COc1cc2ccccc2cc1C(=O)OCc1nc2ccsc2c(=O)[nH]1 returned OX1R antag-1 -7, CHO parental Ca -22, OX1R antag-2 35*, TAAR1 agonist 7 and TAAR1 antagonist 25.
C=CCCCN(Cc1ccccc1)S(=O)(=O)c1ccccc1Br was read as OX1R antag-1 27, CHO parental Ca 44*, OX1R antag-2 21, TAAR1 agonist 5 and TAAR1 antagonist 45.
c1ccc(CCNc2ncnc3ccccc23)cc1 was read as OX1R antag-1 2, CHO parental Ca 32*, OX1R antag-2 40, TAAR1 agonist 16, GPR7 antagonist 19 and TAAR1 antagonist 29.
`CCNC(=S)N=Nc1c(O)[nH]c2ccc([N+](=O)[O-])cc12` gave OX1R antag-1 -1, CHO parental Ca 18, OX1R antag-2 46*, TAAR1 agonist 1, GPR7 antagonist -10 and TAAR1 antagonist -9.
`Cc1ccc(C(=O)c2coc3c2C(=O)C(=O)c2ccccc2-3)cc1` gave OX1R antag-1 1, CHO parental Ca -25, OX1R antag-2 47*, TAAR1 agonist 13, GPR7 antagonist 11 and TAAR1 antagonist 22.
For CCc1cc(OCCCCNCc2ccccc2)ccc1Cl the results were OX1R antag-1 -14, CHO parental Ca 0, OX1R antag-2 9, TAAR1 agonist 42*, GPR7 antagonist 1 and TAAR1 antagonist 25.
Clc1cccc(-c2nc(NCc3cccnc3)c3ccccc3n2)c1 was read as OX1R antag-1 10, CHO parental Ca -12, OX1R antag-2 64*, TAAR1 agonist 17, GPR7 antagonist 2 and TAAR1 antagonist 24.
COc1cccc(NC(=O)/C=C/c2ccco2)c1 was read as OX1R antag-1 -17, CHO parental Ca 1, OX1R antag-2 13, TAAR1 agonist 0, GPR7 antagonist -7 and TAAR1 antagonist 19.
COc1ccc(O)cc1CN1CCN(c2ncc(Cc3ccccc3)cn2)CC1 was read as TAAR1 agonist 3 and TAAR1 antagonist -7.
For CC(C)(C)NC(=O)C(c1cc2ccccc2o1)n1c(-c2ccc(-c3ccccc3)cc2)nc2ccccc21 (configuration not stated) the results were TAAR1 agonist 2 and TAAR1 antagonist -47.
Screening Cc1cc(/C=N/n2cnnc2)c(C)n1-c1ccc(OCc2ccccc2F)cc1 returned OX1R antag-1 20, CHO parental Ca 56*, OX1R antag-2 23, TAAR1 agonist 14, GPR7 antagonist 9 and TAAR1 antagonist 29.
